For data set [1], the target named is T1, Kinesin-like protein KIF11 (Homo sapiens, UniProt P52732).
T1 sequence (P52732 whole entry): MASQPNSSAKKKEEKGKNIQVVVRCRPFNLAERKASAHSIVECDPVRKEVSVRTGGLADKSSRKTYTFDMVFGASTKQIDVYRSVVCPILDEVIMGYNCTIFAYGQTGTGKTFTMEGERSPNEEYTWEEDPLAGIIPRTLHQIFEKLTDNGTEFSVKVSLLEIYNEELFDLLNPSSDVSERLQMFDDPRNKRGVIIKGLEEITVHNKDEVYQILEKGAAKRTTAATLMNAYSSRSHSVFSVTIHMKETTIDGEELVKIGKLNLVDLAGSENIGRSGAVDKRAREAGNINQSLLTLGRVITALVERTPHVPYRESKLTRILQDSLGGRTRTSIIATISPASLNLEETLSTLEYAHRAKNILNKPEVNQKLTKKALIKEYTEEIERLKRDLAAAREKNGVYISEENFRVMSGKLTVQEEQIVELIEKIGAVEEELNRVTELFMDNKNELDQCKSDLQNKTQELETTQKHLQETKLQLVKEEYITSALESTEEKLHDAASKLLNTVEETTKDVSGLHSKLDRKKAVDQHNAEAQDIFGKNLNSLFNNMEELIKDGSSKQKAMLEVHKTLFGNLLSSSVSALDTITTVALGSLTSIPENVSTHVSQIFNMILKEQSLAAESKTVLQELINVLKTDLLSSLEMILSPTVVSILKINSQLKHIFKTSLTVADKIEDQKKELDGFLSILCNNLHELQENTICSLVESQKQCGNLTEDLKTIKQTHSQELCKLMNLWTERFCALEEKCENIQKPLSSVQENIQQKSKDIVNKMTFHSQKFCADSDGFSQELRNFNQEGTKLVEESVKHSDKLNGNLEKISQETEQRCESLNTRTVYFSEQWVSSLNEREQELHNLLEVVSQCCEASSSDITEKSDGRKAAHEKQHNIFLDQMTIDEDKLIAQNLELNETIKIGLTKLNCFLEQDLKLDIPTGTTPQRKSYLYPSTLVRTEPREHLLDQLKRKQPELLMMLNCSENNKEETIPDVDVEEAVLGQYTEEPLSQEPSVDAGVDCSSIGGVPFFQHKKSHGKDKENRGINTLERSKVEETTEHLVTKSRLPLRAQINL
Kind of data set: Inhibition of kinesin spindle protein.

Another data set relates to A2780. The data set is described as follows: Mitotic arrest in human A2780 cells assessed as G2/M block after 16 hrs. The class given is functional, cell-based. The settings on record: A2780, 16 h. In a few lines:
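A2780 human ovarian carcinoma cells treated 16 h across a 7-point half-log dilution series. Mitosis-specific nucleolin phosphorylation read by electrochemiluminescence: total nucleolin captured on beads via anti-nucleolin antibody, phospho-nucleolin detected with a phospho-specific IgM plus ruthenium-labelled anti-mouse IgM. EC50 is the mean of at least two independent determinations.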

Data set [2] in a line: Ratio of IC50 for KB-V-1 cells to IC50 for KB-3-1 cells after 16 hrs. The class given is functional, Homo sapiens. In a few lines:
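Mitotic arrest measured in Pgp-high KB-V-1 cells (derived from parental KB-3-1 by culture with vinblastine; >500-fold higher Pgp mRNA and protein) and in parental KB-3-1 cells. 16 h incubation, 11-point half-log dilution series. Read-out is phospho-nucleolin level. The ratio is the IC50 in KB-V-1 divided by the IC50 in KB-3-1.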

Data set [3] addresses Voltage-gated inwardly rectifying potassium channel KCNH2 (Homo sapiens, UniProt Q12809). The data set is described as follows: Inhibition of hERG expressed in HEK cells. The class given is toxicity, cell-based, HEK293. A general note: hERG is a cardiac potassium channel; its block is linked to QT prolongation.
A short description of data set [4]: Half life in dog at 0.25 mg/kg, iv. The class given is ADME, organism-based, Canis lupus familiaris. Further details: dose 0.25 mg/kg, route intravenous. The settings on record: in vivo. In a few lines:
(§1)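 Cassette intravenous dosing in dogs, compounds given together as a DMSO solution at 0.25 mg/kg. Two dogs per dose, with the value being their average. Individual determinations fell within ±25% of the mean.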

Data set [5] is described as follows: Clearance in dog at 0.25 mg/kg, iv. Further details: dose 0.25 mg/kg, route intravenous. The class given is ADME, organism-based, Canis lupus familiaris. The settings on record: in vivo. In a few lines: as §1
The species named for data set [6] is Canis familiaris. Kind of data set: Induction of QTc prolongation in canine cardiovascular model. The class given is functional, organism-based. The settings on record: Canis lupus familiaris; Heart.
Data set [7] is described as follows: Solubility at pH 4. The class given is physicochemical. The settings on record: buffer.
Data set [8] is filed under the species Canis familiaris. The data set is described as follows: Induction of QTc prolongation in canine cardiovascular model at 35 uM. The class given is functional, organism-based. The settings on record: Canis lupus familiaris, Heart.

Structures are written as SMILES. Active and inactive are the calls of the source. Bounds are passed on as bounds.

Experimental findings from ChEMBL document CHEMBL1139825, “Kinesin spindle protein (KSP) inhibitors. Part 7: Design and synthesis of 3,3-disubstituted dihydropyrazolobenzoxazines as potent inhibitors of the mitotic kinesin KSP” (Bioorg Med Chem Lett, 2007) are described below.

Sequence of Voltage-gated inwardly rectifying potassium channel KCNH2 (Q12809 whole entry): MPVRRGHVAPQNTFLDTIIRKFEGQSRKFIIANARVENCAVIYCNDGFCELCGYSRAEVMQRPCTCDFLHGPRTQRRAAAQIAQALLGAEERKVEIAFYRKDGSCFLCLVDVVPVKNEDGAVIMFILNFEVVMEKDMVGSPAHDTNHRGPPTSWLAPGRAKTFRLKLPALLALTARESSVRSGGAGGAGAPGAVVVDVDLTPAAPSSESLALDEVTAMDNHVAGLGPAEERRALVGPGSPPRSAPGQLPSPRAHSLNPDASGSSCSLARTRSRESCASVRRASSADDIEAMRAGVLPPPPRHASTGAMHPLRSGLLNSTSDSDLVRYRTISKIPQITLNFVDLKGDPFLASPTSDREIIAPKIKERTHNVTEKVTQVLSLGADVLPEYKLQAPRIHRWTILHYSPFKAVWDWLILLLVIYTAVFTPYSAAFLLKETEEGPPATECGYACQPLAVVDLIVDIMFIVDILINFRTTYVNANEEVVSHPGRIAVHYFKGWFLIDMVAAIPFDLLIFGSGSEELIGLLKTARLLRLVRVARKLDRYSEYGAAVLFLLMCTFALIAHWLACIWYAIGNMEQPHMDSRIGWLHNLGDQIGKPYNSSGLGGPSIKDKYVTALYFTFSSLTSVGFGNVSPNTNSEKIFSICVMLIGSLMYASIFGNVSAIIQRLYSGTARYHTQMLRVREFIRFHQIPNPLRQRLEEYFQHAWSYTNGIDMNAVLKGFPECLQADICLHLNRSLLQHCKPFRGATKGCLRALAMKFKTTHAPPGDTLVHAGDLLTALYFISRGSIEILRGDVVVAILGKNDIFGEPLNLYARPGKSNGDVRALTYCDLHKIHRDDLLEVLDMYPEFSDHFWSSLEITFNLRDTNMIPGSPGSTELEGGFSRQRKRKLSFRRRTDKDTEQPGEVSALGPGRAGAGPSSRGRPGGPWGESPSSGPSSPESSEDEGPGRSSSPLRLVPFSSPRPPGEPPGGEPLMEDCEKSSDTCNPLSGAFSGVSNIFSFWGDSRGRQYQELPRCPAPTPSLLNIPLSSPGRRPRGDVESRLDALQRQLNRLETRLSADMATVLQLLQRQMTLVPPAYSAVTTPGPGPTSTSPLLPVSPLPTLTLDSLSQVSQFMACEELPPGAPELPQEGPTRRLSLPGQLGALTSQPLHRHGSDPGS

Turning to `CC(=O)C1=NN2c3cc(F)ccc3OC[C@H]2[C@@]1(CCCN1CCC(=O)N(C)CC1)c1ccccc1`, the IC50 in data set [1] is 0.9 nM; in data set [3], 9600 nM. Moreover, in the data set on A2780, the EC50 is 4.8 nM. Besides, the “Ratio IC50” value in [2] stood at 2.6. Moreover, the half-life in data set [4] was 3.9 h. Besides, the clearance in data set [5] is 11 mL/min/kg.

As for `CC(=O)C1=NN2c3cc(C)ccc3OC[C@H]2[C@@]1(CCCN(C)C)c1ccccc1`, the IC50 in data set [1] came out at 1.8 nM; in data set [3] it was 2400 nM. In addition, the EC50 in the data set on A2780 is 6.4 nM. Also, the “Ratio IC50” value in data set [2] stood at 2.3. In [4], this compound showed a half-life of 8.3 h. This compound registered a clearance in [5] of 37 mL/min/kg.

`CC(=O)C1=NN2c3cc(F)ccc3OC[C@H]2[C@@]1(CCCN(C)C)c1ccccc1`: the figures for the IC50 in data set [1] and in data set [3] were 1.6 nM and 5940 nM, respectively. Moreover, the EC50 with A2780 was 7.4 nM. Besides, the “Ratio IC50” value in data set [2] is listed as 2.3. Also, the half-life in data set [4] was 5.7 h. This compound yielded a clearance in data set [5] of 52 mL/min/kg.

Regarding `CC(=O)C1=NN2c3cc(F)ccc3OC[C@H]2[C@@]1(CCCN1CCNC(=O)CC1)c1ccccc1`, the results for the IC50 in data set [1] and in data set [3] were 1.5 nM and 17000 nM, respectively. In the data set with A2780, the EC50 worked out at 6.9 nM. The “Ratio IC50” value in data set [2] is 3.3. Also, the half-life in data set [4] was 2.4 h. Further, the clearance in [5] was found to be 15 mL/min/kg.

For `CC(=O)C1=NN2c3cc(F)ccc3OC[C@H]2[C@@]1(CCCN1CCNCC1)c1ccccc1`, the IC50 was 4.3 nM in data set [1] and 4600 nM in [3]. Moreover, the EC50 in the data set on A2780 worked out at 5 nM. Besides, the “Ratio IC50” value in data set [2] came to 40. In data set [4], this compound gave a half-life of 3.5 h. In [5], this compound yielded a clearance of 40 mL/min/kg.

`CC(=O)C1=NN(c2cc(F)ccc2F)C[C@@]1(CCCN1CCN(C(C)=O)CC1)c1ccccc1` showed a concentration for half-maximal inhibition (IC50) in data set [1] of 3 nM. Further, in the data set listed under Canis familiaris [6], the result was Active.

As for `CC(=O)C1=NN2c3cc(Cl)ccc3OC[C@H]2[C@@]1(CCCN(C)C)c1ccccc1`, in [1], it took 1 nM to reach half-maximal inhibition (IC50). Moreover, the EC50 with A2780 is 4.8 nM.

With `CC(=O)C1=NN2c3cc(F)ccc3OC[C@H]2[C@@]1(CCCN1CCOCC1)c1ccccc1`, the IC50 in data set [1] amounted to 0.4 nM; in data set [3], 6100 nM. The EC50 with A2780 amounted to 4.4 nM. For the same compound, the “Ratio IC50” value in [2] was determined as 0.8.

As for `CC(=O)C1=NN2c3cc(F)ccc3OC[C@H]2[C@@]1(CCCN)c1ccccc1`, the half-inhibitory concentration (IC50) in data set [1] was 0.5 nM; in data set [3], 940 nM. The EC50 in the data set with A2780 came to 2.5 nM. Besides, the “Ratio IC50” value in data set [2] came out at 1.7.

With `CC(=O)C1=NN2c3cc(C)ccc3OC[C@H]2[C@@]1(CCCN1CCOCC1)c1ccccc1`, the IC50 stood at 1 nM in [1] and 6300 nM in data set [3]. Also, in the data set on A2780, the EC50 is 11 nM. Further, the “Ratio IC50” value in data set [2] is 1.4.

`CC(=O)C1=NN2c3ccccc3OC[C@H]2[C@H]1c1ccccc1` displayed an IC50 in [1] of 800 nM. That is a sub-micromolar value.

In [1], `CC(=O)C1=NN2c3cc(F)ccc3OC[C@H]2[C@@]1(CCCN1CCN(C(C)=O)CC1)c1ccccc1` showed an IC50 of 1.6 nM. The EC50 in the data set with A2780 was 5 nM. For the same compound, the half-life in [4] was 5.6 h. The compound further registered a clearance in data set [5] of 14 mL/min/kg. For the same compound, the solubility in data set [7] is > 4000 µg/mL. For the same compound, the result in the data set filed under Canis familiaris [8] was inactive.

`CC(=O)C1=NN2c3cc(Cl)ccc3OC[C@H]2C1(CCCN1CCOCC1)c1ccccc1` (mixture of isomers): the IC50 in data set [1] stood at 1.8 nM; in [3], 3300 nM. In addition, in the data set on A2780, the EC50 was 13 nM. The “Ratio IC50” value in data set [2] stood at 1.5.

In the case of `CC(=O)C1=NN2c3cc(F)ccc3OC[C@H]2[C@@]1(CCCO)c1ccccc1`, the IC50 in data set [1] was 5.2 nM; in [3] it was 18000 nM. In addition, the EC50 in the data set with A2780 came out at 11 nM. Further, the “Ratio IC50” value in data set [2] came out at 0.6.

Regarding `CC(=O)C1=NN2c3cc(Cl)ccc3OC[C@H]2[C@@]1(CCCN1CCN(C(C)=O)CC1)c1ccccc1`, the IC50 in data set [1] was 1 nM; in data set [3], 5600 nM. Also, the EC50 with A2780 amounted to 9 nM. Also, the “Ratio IC50” value in [2] was 1.6.

In data set [1], `CC(=O)C1=NN2c3cc(F)ccc3OC[C@H]2[C@H]1c1ccccc1` came in with an IC50 of 155 nM.

What is called IC50 is the concentration at which inhibition is half-maximal. High values mean weaker potency in that assay, low ones greater potency in that assay. The EC50 is the midpoint of the concentration-response curve. By half-life is commonly meant the time needed for the level to fall by half in the phase considered. The term clearance denotes the volume of plasma or blood freed of the substance per unit of time. Lower therefore signals inefficient removal. A word on the solubility: it is how much of the substance goes into solution per volume.
